# Experimental data pooled from the literature.
# Protocols differ between the studies behind these lines.
SMILES,tested on,assay,system,setting,endpoint,value
CC1=CC(=O)c2c(O)cccc2C1=O,COR-L23,"cell growth or viability, SRB",,,IC50,2500 nM
CC(C)C(=O)Nc1ncc(CC2CCCCC2)s1,Histoplasma capsulatum,microbial growth,,,MIC,> 20 µM
CCCCCCCCCCCc1c([N+](=O)[O-])oc2ccc3ccccc3c12,Mycolicibacterium smegmatis,"microbial growth, resazurin",MC^2155,,MIC90,> 32 µg/mL
CCC1(c2ccc(N)cc2)CCC(=O)NC1=O (centres unmarked),Hep3B,"cell growth or viability, CCK-8",,48 h,IC50,> 50000 nM
N#Cc1ccc(CN2C(=O)/C(=N\NC(=O)c3cc4ccccc4[nH]3)c3ccccc32)cc1,ZR75,cell growth or viability,,30 µM,inhibition,75.4%
O=C(CCC1CCCCC1)Nc1ncc(Cc2ccccc2F)s1,Histoplasma capsulatum,microbial growth,,,MIC,2.5 µM
NC(=O)c1ncn([C@@H]2O[C@H](CO)[C@@H](O)[C@H]2O)n1,Influenza B virus,cytopathic effect,MDCK,,EC50,9 µM
Nc1c([N+](=O)[O-])oc2ccc3ccccc3c12,Mycolicibacterium smegmatis,"microbial growth, resazurin",MC^2155,,MIC90,> 32 µg/mL
O=C(N/N=C1\C(=O)N(Cc2ccccc2)c2ccccc21)c1cc2ccccc2[nH]1,ZR75,cell growth or viability,,30 µM,inhibition,86.6%
O=C(CC1CCCCC1)Nc1ncc(-c2ccccc2)s1,Histoplasma capsulatum,microbial growth,,,MIC,> 20 µM
O=C(N/N=C1\C(=O)N(Cc2ccc(Cl)cc2)c2ccccc21)c1cc2ccccc2[nH]1,ZR75,cell growth or viability,,,IC50,1300 nM
CCCCc1c([N+](=O)[O-])oc2ccc3ccccc3c12,Mycolicibacterium smegmatis,"microbial growth, resazurin",MC^2155,,MIC90,16 µg/mL
O=C(Nc1ncc(Cc2ccc3ccccc3c2)s1)c1ccccc1,Histoplasma capsulatum,microbial growth,,,MIC,> 20 µM
Cc1ccc(CN2C(=O)/C(=N\NC(=O)c3cc4ccccc4[nH]3)c3ccccc32)cc1,ZR75,cell growth or viability,,30 µM,inhibition,79.1%
CCCc1cc(=O)n2nc(NCc3c(F)cc(Cl)cc3F)c(C#N)c2[nH]1,NCI-H2110,"cell growth or viability, ATP luminescence",,72 h,IC50,> 50000 nM
COc1ccc2c(ccc3oc([N+](=O)[O-])c(OC)c32)c1,Mycolicibacterium smegmatis,"microbial growth, resazurin",MC^2155,,MIC90,> 32 µg/mL
O=C(N/N=C1\C(=O)N(Cc2ccccc2)c2ccc(F)cc21)c1cc2ccccc2[nH]1,ZR75,cell growth or viability,,30 µM,inhibition,77.5%
O=[N+]([O-])c1cc2c(ccc3c4cc([N+](=O)[O-])oc4ccc23)o1,Mycolicibacterium smegmatis,"microbial growth, resazurin",MC^2155,,MIC90,> 32 µg/mL
O=C(N/N=C1\C(=O)N(Cc2ccccc2)c2ccc(Br)cc21)c1cc2ccccc2[nH]1,ZR75,cell growth or viability,,30 µM,inhibition,79.9%
O=C(Nc1ncc(CC2CCCCC2)s1)C12CC3CC(CC(C3)C1)C2,Histoplasma capsulatum,microbial growth,,,MIC,> 20 µM
